According to ChEMBL document CHEMBL1125115 (J Med Chem, 1990):
Square brackets hold non-standard residues; d marks the D form. Peptide text beside a SMILES is read from it. GABA = NCCCC(=O)O

Assays:
[1] = target: T1, Substance-K receptor (Rattus norvegicus, UniProt P16610); assay: Agonist activity was measured at neurokinin-2 receptor in the rat colon muscularis mucosae; type: functional, tissue-based, Muscularis mucosa
T1 sequence (P16610 whole entry): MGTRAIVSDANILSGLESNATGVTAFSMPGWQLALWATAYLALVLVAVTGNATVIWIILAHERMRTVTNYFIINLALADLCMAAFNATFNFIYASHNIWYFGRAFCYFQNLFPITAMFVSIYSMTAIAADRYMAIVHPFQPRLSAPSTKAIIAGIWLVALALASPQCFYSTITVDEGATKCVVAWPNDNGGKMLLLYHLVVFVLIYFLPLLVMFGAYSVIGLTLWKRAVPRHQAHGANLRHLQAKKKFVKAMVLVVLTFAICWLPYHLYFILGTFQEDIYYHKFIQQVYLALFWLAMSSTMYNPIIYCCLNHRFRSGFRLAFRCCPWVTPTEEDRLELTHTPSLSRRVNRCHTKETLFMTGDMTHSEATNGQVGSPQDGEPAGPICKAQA
How it was run: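 Rat colon muscularis mucosae strip (NK-2); isotonic contractions at 35 °C with atropine, mepyramine, methysergide and indomethacin (each 1 µM). Equipotent molar ratios converted to EC50 using mean EC50 of standard agonist.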

[2] = target: Substance-P receptor (Cavia porcellus, UniProt P30547); assay: Agonistic activity at neurokinin-1 (NK-1) receptor in guinea pig ileum longitudinal smooth muscle; type: functional, tissue-based
Substance-P receptor, sequence (P30547 whole entry): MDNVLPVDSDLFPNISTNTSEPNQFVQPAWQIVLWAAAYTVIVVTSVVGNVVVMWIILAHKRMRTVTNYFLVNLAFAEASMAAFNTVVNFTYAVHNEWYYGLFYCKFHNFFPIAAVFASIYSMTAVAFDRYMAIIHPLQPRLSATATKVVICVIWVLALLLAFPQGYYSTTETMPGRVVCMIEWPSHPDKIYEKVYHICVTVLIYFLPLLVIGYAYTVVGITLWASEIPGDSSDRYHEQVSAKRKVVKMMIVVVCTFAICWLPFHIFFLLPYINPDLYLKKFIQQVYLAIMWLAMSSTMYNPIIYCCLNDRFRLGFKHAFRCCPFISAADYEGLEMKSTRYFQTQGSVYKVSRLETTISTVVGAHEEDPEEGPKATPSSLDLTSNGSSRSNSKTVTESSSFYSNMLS
How it was run: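 Guinea pig ileum longitudinal smooth muscle-myenteric plexus strip (NK-1); isotonic contractions at 35 °C with atropine, mepyramine, methysergide and indomethacin (each 1 µM). Equipotent molar ratios converted to EC50 using mean EC50 of standard agonist.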

[3] = target: Substance-P receptor (Cavia porcellus) (UniProt P30547); assay: Antagonistic activity against the highly selective tachykinin receptor 1 in guinea pig ileum; type: functional, tissue-based
Substance-P receptor (Cavia porcellus), sequence (P30547 whole entry): as above

[4] = target: T2, Substance-K receptor (Rattus norvegicus) (UniProt P16610); assay: Antagonistic activity against the highly selective tachykinin receptor 2 in rat colon muscularis mucosae; type: functional
T2 sequence (whole entry): T1 sequence (P16610 whole entry)
How it was run: (§1)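 Rat colon muscularis mucosae, isotonic contractions at 35 °C with atropine, mepyramine, methysergide, indomethacin (1 µM each). Dose ratio from rightward shift of agonist concentration-response curve with antagonist present; pKB = log[DR - 1] - log[B], B = molar antagonist concentration.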

[5] = target: T2, Substance-K receptor (Rattus norvegicus); assay: Antagonistic activity at tachykinin receptor 2 in the rat colon muscularis mucosae; C= Partial agonist; type: functional; details: filed as partial agonist; how it was run: as §1

| EC50 [1] [µM] | EC50 [2] [µM] | pKB [3] | pKB [4] | pKB [5] | Structure (SMILES) |
| --- | --- | --- | --- | --- | --- |
| > 16 | 4.38 | – | – | – | CC(C)C[C@H](NC(=O)CNC(=O)[C@H](Cc1ccccc1)NC(=O)[C@H](Cc1ccccc1)NC(=O)CCCN)C(=O)N[C@@H](Cc1c[nH]c2ccccc12)C(N)=O (H-[GABA]FFGLW-NH2) |
| – | – | 5.66 | < 4.5 | – | CSCC[C@@H](NC(=O)[C@H](CC(C)C)N1CCC2(CCCN2C(=O)[C@H](Cc2ccccc2)NC(=O)[C@H](Cc2ccccc2)NC(=O)CCCN)C1=O)C(N)=O (stereo partly specified) |
| – | – | 6.28 | 5.36 | – | CC(C)C[C@@H](C(=O)N[C@H](Cc1ccccc1)C(N)=O)N1CCC2(CCCN2C(=O)[C@H](Cc2ccccc2)NC(=O)[C@H](Cc2ccccc2)NC(=O)CCCN)C1=O (stereo partly specified) |
| – | – | 5.6 | – | Partial agonist | CSCC[C@H](NC(=O)[C@H](CC(C)C)N1CCC2(CCCN2C(=O)[C@H](Cc2ccccc2)NC(=O)[C@H](Cc2ccccc2)NC(=O)CCCN)C1=O)C(N)=O (stereo partly specified) |
| – | – | 6.62 | 5.27 | – | CC(C)C[C@@H](C(=O)NC(Cc1c[nH]c2ccccc12)C(N)=O)N1CCC2(CCCN2C(=O)[C@H](Cc2ccccc2)NC(=O)[C@H](Cc2ccccc2)NC(=O)CCCN)C1=O (stereo partly specified) |
| – | – | 6.43 | 5.86 | – | CC(C)C[C@@H](C(=O)N[C@H](CC1CCCCC1)C(N)=O)N1CCC2(CCCN2C(=O)[C@H](Cc2ccccc2)NC(=O)[C@H](Cc2ccccc2)NC(=O)CCCN)C1=O (stereo partly specified) |
| – | – | 6.64 | 5.84 | – | CC(C)C[C@@H](C(=O)NC(CCc1ccccc1)C(N)=O)N1CCC2(CCCN2C(=O)[C@H](Cc2ccccc2)NC(=O)[C@H](Cc2ccccc2)NC(=O)CCCN)C1=O (stereo partly specified) |
| – | – | < 4.5 | < 4.5 | – | CNC(=O)[C@H](CC(C)C)N1CCC2(CCCN2C(=O)[C@H](Cc2ccccc2)NC(=O)[C@H](Cc2ccccc2)NC(=O)CCCN)C1=O (stereo partly specified) |
